Measured values published in paper PMC7472862 (Heliyon, 2020).
Several values for one entry are separate records, joined by “and”; a condition that tells them apart may be missing. Identical values can stand only once.

How the values were obtained:
rat α-glucosidase = test: α-glucosidase inhibition method; assay type: biochemical
Method in brief: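 Enzyme was the supernatant of rat intestinal acetone powder in saline, sonicated at 4 °C and spun at 1008 ×g (4 °C, 30 min). Test compound (20–300 µg/mL) and enzyme pre-incubated 5 min at 37 °C in 50 mM phosphate pH 6.8. 3 mM PNPG added, then 30 min at 37 °C and A405 read.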

[1] = biological target: T1, porcine pancreatic α-amylase (Sus scrofa, UniProt P00690); test: biochemical; conditions: α-Amylase inhibition method IC50 value
T1 sequence (P00690 16-511): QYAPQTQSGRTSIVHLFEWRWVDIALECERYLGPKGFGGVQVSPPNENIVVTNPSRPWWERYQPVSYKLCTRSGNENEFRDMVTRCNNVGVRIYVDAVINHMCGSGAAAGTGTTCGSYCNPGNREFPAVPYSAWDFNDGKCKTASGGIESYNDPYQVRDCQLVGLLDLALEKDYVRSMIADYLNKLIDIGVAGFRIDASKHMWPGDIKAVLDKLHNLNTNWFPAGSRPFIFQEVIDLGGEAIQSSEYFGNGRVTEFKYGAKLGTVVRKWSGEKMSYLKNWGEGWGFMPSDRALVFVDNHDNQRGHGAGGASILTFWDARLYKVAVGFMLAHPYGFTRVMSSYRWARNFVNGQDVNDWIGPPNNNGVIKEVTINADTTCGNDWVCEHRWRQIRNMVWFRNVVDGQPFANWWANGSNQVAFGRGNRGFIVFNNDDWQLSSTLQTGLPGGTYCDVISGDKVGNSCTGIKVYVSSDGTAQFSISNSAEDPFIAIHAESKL

[2] = DPPH free radical scavenging assay
Method in brief: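 Test compound (20–300 µg/mL) mixed with an equal volume of DPPH solution, shaken vigorously, then kept 30 min in the dark at room temperature. Absorbance read at 517 nm. % scavenging = (OD control − OD sample)/OD control × 100, and IC50 derived from this. Ascorbic acid (10–150 µg/mL) served as positive control.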

[3] = ABTS radical scavenging assay
Method in brief: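 ABTS radical cation formed by mixing 7 mM ABTS with 2.4 mM ammonium persulfate (1:1) and leaving 18–24 h in the dark at room temperature. Test compound (20–300 µg/mL) added to the ABTS solution and absorbance read at 734 nm. % inhibition = (OD control − OD sample)/OD control × 100, and IC50 taken from this. Ascorbic acid (10–150 µg/mL) served as positive control.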

Compound	α-Glucosidase inhibition method IC50 value (rat α-glucosidase)	IC50 [1]	DPPH Assay IC50 value [2]	ABTS Assay IC50 value [3]
Cc1noc(NS(=O)(=O)c2ccc(N=NN(C)O)cc2)c1C [SF-1, 3ـhydroxyـ3ـmethylـ1ـ(4ـ(Nـ(3,4ـdimethylisoxazolـ5ـyl)sulfamoyl)phenyl)triazene]	270 µg/mL	531 µM	556.65 µg/mL	–
CCN(O)N=Nc1ccc(S(=O)(=O)Nc2onc(C)c2C)cc1 [SF-2, 3ـhydroxyـ3ـethylـ1ـ(4ـ(Nـ(3,4ـdimethylisoxazolـ5ـyl)sulfamoyl)phenyl)triazene]	248.64 µg/mL	625 µM	614.17 µg/mL	229.83 µg/mL
CCCN(O)N=Nc1ccc(S(=O)(=O)Nc2onc(C)c2C)cc1 [SF-3, 3ـhydroxyـ3ـpropylـ1ـ(4ـ(Nـ(3,4ـdimethylisoxazolـ5ـyl)sulfamoyl)phenyl)triazene]	235.55 µg/mL	419 µM	490.82 µg/mL	218.94 µg/mL
Cc1noc(NS(=O)(=O)c2ccc(N=NN(O)c3ccccc3)cc2)c1C [SF-4, 3ـhydroxyـ3ـphenylـ1ـ(4ـ(Nـ(3,4ـdimethylisoxazolـ5ـyl)sulfamoyl)phenyl)triazene]	233 µg/mL	452 µM	578.76 µg/mL	–
Cc1cccc(N(O)N=Nc2ccc(S(=O)(=O)Nc3onc(C)c3C)cc2)c1 [SF-5, 3ـhydroxyـ3ـ(3ـmethylphenyl)ـ1ـ(4ـ(Nـ(3,4ـdimethylisoxazolـ5ـyl)sulfamoyl)phenyl)triazene]	292 µg/mL	546 µM and 548 µM	423 µg/mL and 423.91 µg/mL	164.34 µg/mL
Cc1ccc(N(O)N=Nc2ccc(S(=O)(=O)Nc3onc(C)c3C)cc2)cc1 [SF-6, 3ـhydroxyـ3ـ(4ـmethylphenyl)ـ1ـ(4ـ(Nـ(3,4ـdimethylisoxazolـ5ـyl)sulfamoyl)phenyl)triazene]	329 µg/mL	612 µM	587.28 µg/mL	70 µg/mL and 70.62 µg/mL
C[C@H]1O[C@H](O[C@H]2[C@H](O)[C@@H](O)[C@@H](O[C@H]3[C@H](O)[C@@H](O)C(O)O[C@@H]3CO)O[C@@H]2CO)[C@H](O)[C@@H](O)[C@@H]1N[C@H]1C=C(CO)[C@@H](O)[C@H](O)[C@H]1O (some centres unmarked) [acarbose, reference compound]	12.21 (acarbose) μg/mL	–	–	–
O=C1O[C@H]([C@@H](O)CO)C(O)=C1O [ascorbic acid, reference compound]	–	–	29.12 (ascorbic acid) μg/mL	69.13 (ascorbic acid) μg/mL

Now from value to compound:

α-Glucosidase inhibition method IC50 value (rat α-glucosidase)	IC50 [1]	DPPH Assay IC50 value [2]	ABTS Assay IC50 value [3]	Compound
–	698 µM	426 µg/mL and 426.75 µg/mL	252.96 µg/mL	Cc1cc(NS(=O)(=O)c2ccc(N=NN(C)O)cc2)no1 [SM-1, 3ـhydroxyـ3ـmethylـ1ـ(4ـ(Nـ(5ـmethylisoxazolـ3ـyl)sulfamoyl)phenyl)triazene]
201.99 µg/mL	376 µM	–	401.72 µg/mL	CCN(O)N=Nc1ccc(S(=O)(=O)Nc2cc(C)on2)cc1 [SM-2, 3ـhydroxyـ3ـethylـ1ـ(4ـ(Nـ(5ـmethylisoxazolـ3ـyl)sulfamoyl)phenyl)triazene]
222.91 µg/mL	624 µM	624 µg/mL	282.32 µg/mL	CCCN(O)N=Nc1ccc(S(=O)(=O)Nc2cc(C)on2)cc1 [SM-3, 3ـhydroxyـ3ـpropylـ1ـ(4ـ(Nـ(5ـmethylisoxazolـ3ـyl)sulfamoyl)phenyl)triazene]
249 µg/mL	469 µM	583.31 µg/mL	104.13 µg/mL	Cc1cc(NS(=O)(=O)c2ccc(N=NN(O)c3ccccc3)cc2)no1 [SM-4, 3ـhydroxyـ3ـphenylـ1ـ(4ـ(Nـ(5ـmethylisoxazolـ3ـyl)sulfamoyl)phenyl)triazene]
314.43 µg/mL	519 µM	660 µg/mL and 660.39 µg/mL	81.50 µg/mL	Cc1cccc(N(O)N=Nc2ccc(S(=O)(=O)Nc3cc(C)on3)cc2)c1 [SM-5, 3ـhydroxyـ3ـ(3ـmethylphenyl)ـ1ـ(4ـ(Nـ(5ـmethylisoxazolـ3ـyl)sulfamoyl)phenyl)triazene]
262.74 µg/mL	425 µM	550.32 µg/mL	250.26 µg/mL	Cc1ccc(N(O)N=Nc2ccc(S(=O)(=O)Nc3cc(C)on3)cc2)cc1 [SM-6, 3ـhydroxyـ3ـ(4ـmethylphenyl)ـ1ـ(4ـ(Nـ(5ـmethylisoxazolـ3ـyl)sulfamoyl)phenyl)triazene]
238 µg/mL	559 µM	488 µg/mL and 488.06 µg/mL	–	CN(O)N=Nc1ccc(S(=O)(=O)Nc2nccs2)cc1 [ST-1, 3ـhydroxyـ3ـmethylـ1ـ(4ـ(Nـ(thiazolـ2ـyl)sulfamoyl)phenyl)triazene]
219 µg/mL	707 µM	532.35 µg/mL	232.39 µg/mL and 232.393 µg/mL	CCN(O)N=Nc1ccc(S(=O)(=O)Nc2nccs2)cc1 [ST-2, 3ـhydroxyـ3ـethylـ1ـ(4ـ(Nـ(thiazolـ2ـyl)sulfamoyl)phenyl)triazene]
252 µg/mL	586 µM	662 µg/mL and 662.79 µg/mL	160.145 µg/mL	CCCN(O)N=Nc1ccc(S(=O)(=O)Nc2nccs2)cc1 [ST-3, 3ـhydroxyـ3ـpropylـ1ـ(4ـ(Nـ(thiazolـ2ـyl)sulfamoyl)phenyl)triazene]
280.03 µg/mL	550 µM	565.88 µg/mL	–	O=S(=O)(Nc1nccs1)c1ccc(N=NN(O)c2ccccc2)cc1 [ST-4, 3ـhydroxyـ3ـphenylـ1ـ(4ـ(Nـ(thiazolـ2ـyl)sulfamoyl)phenyl)triazene]
341 µg/mL	558 µM	472.08 µg/mL	92.075 µg/mL	Cc1cccc(N(O)N=Nc2ccc(S(=O)(=O)Nc3nccs3)cc2)c1 [ST-5, 3ـhydroxyـ3ـ(3ـmethylphenyl)ـ1ـ(4ـ(Nـ(thiazolـ2ـyl)sulfamoyl)phenyl)triazene]
